aSyn 5UTR inh: MLPCN primary screen, SNCA 5' untranslated region; 0.82% of 300,000 active; inhibition, % (tested at 7.5 µM); alpha-synuclein 5'UTR reporter, inhibitor activity; in the data active = inhibition above about 60%;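 also: H4 neuroglioblastoma cells stably carrying SNCA 5'UTR luciferase fusion; 0% = DMSO wells and 100% = positive control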
697 NFkB inh: inhibitors of PMA/ionomycin-induced NF-kB reporter, 697 cells, primary screen, B-cell NF-kB inhibitor project, cell-based, luminescence, uHTS; 697 B-cell NF-kB luciferase reporter, 16 h; inhibition, % at 4 µM; 0.33% of 330,000 active; in the data active = inhibition above about 35%
Jurkat NFkB inh: inhibitors of induced NF-kB luciferase reporter, primary screen, TCR NF-kB activation inhibitor project, cell-based, luminescence, uHTS | AID 435003, 2010 | 0.53% of 330,000 active | Jurkat, PMA/ionomycin-induced NF-kB luciferase reporter | inhibition, % at 4 µM; in the data active = inhibition above about 50%
IMP-1 inh: IMP-1 metallo-beta-lactamase inhibitors, primary screen, biochemical, epi-absorbance readout, Pseudomonas aeruginosa enzyme | inhibition, % at 5.6 µM | purified IMP-1, nitrocefin hydrolysis, epi-absorbance fluorescence | 0.45% of 290,000 active;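 active = inhibition above the mean plus 3 SD of all compounds in the same screening run, cut at about 4.5% in these data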;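 also: 0% = IMP-1 with DMSO and 100% = DMSO wells lacking enzyme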
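Test system: recombinant IMP-1 enzyme, purified / Medium: HEPES buffer pH 7.1 with ZnSO4 and Brij 35 / Doses: single dose, 5.6 µM / Times: 25 °C, 15 min preincubation, 25 min reaction / Detection: Epi-absorbance via hydrolysed-nitrocefin quenching of white-plate fluorescence, 480/530 nm, EDTA stop / Evaluation: percent inhibition from optical density relative to buffer-blank wells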
Mdm2 MdmX PPI: inhibitors of human Mdm2-MdmX association, primary screen, cell-based, luminescence, split luciferase, SaOS-2, uHTS; Protein Mdm4 (Homo sapiens) + E3 ubiquitin-protein ligase Mdm2 (Homo sapiens), …; SaOS-2 split-luciferase Mdm2/MdmX complementation; inhibition, % at 8 µM; 3% of 330,000 active;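 active = inhibition of at least 50% at 8 µM in the primary screen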
Target sequence (O15151 whole entry, looked up): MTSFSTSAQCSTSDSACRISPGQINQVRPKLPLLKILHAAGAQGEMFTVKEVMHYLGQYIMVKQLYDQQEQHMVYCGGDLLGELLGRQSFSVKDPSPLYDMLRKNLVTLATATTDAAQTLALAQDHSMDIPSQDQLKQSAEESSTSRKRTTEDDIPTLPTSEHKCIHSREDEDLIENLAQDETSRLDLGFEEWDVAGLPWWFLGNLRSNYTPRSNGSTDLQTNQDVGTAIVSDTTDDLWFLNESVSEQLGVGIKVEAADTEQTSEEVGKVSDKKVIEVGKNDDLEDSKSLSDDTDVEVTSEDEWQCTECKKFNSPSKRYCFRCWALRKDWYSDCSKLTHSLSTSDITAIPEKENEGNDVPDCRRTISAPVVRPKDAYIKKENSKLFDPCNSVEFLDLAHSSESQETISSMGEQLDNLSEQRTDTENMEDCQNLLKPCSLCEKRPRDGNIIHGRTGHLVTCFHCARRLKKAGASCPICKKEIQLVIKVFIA
Target sequence (Q00987 whole entry, looked up): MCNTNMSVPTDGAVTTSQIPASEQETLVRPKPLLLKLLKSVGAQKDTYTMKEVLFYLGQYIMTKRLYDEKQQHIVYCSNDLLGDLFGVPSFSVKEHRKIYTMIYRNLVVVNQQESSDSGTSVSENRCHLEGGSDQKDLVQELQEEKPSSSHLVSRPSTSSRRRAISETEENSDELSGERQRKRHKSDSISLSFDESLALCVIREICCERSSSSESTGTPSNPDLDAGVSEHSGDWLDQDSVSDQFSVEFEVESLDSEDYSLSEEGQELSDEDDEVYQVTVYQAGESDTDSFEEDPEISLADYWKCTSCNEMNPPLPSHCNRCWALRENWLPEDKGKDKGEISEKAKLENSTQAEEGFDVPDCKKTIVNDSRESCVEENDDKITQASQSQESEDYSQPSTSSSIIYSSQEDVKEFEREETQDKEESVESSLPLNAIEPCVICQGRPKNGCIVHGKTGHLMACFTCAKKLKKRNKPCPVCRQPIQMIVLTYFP
VIM-2 inh: VIM-2 metallo-beta-lactamase inhibitors, primary screen, biochemical, epi-absorbance readout, Pseudomonas aeruginosa enzyme. purified VIM-2, nitrocefin hydrolysis, epi-absorbance fluorescence. inhibition, % at 5.6 µM. 0.89% of 290,000 active. AID 1527, 2009;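 active = inhibition above the mean of all tested compounds plus 3 SD, cutoff set per screening run, cut at about 7.5% in these data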;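 also: red hydrolysis product quenches plate fluorescence so inhibitors raise well fluorescence; 0% = enzyme with DMSO and 100% = DMSO without enzyme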
Jurkat NFkB conf: PMA/ionomycin-induced NF-kB reporter inhibitors, Jurkat retest, confirmation, T-cell NF-kB inhibitor project, cell-based, luminescence, single concentration | shares compounds with Jurkat NFkB inh | Jurkat NF-kB luciferase, 16 h | inhibition, % at 4 µM | 27% of 2,700 active | AID 435020, 2010;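 active = inhibition reaching about 45% at 4 µM in either replicate, limit read from the data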;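 also: plate controls were PMA/ionomycin stimulated DMSO wells for no effect and unstimulated DMSO wells for full effect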
697 NFkB conf: PMA/ionomycin-induced NF-kB reporter inhibitors, 697 retest, confirmation, B-cell NF-kB inhibitor project, cell-based, luminescence, single concentration | inhibition, % at 4 µM | 35% of 2,000 active | 697 B-cell NF-kB luciferase, 16 h | AID 449746, 2010 | shares compounds with 697 NFkB inh; in the data active = inhibition mostly above about 28%, no sharp cut-off; inactive = mostly below about 22%
Mdm2-MdmX conf: Mdm2-MdmX complex disruptors, retested hits, confirmation, luminescence, single concentration; 55% of 10,000 active; shares compounds with Mdm2 MdmX PPI; Mdm2-MdmX binding, luminescent assay; inhibition, % at 8 µM; in the data active = inhibition above about 40%
Full FLuc ctr: full-length luciferase signal inhibition, confirmation, counter-screen for Mdm2/MdmX interaction inhibitor project, cell-based, single concentration, SaOS-2 | SaOS-2 full-length luciferase counterscreen, luminescence | shares compounds with Mdm2 MdmX PPI | inhibition, % at 8 µM | 77% of 6,200 active | AID 504607, 2011;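 active = mean inhibition at 8 µM reaching about 37%, which flags the compound as non-specific, limit read from the data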;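 also: p53-null SaOS-2 cells with luciferase driven by a doxycycline-inducible promoter; compound on cells about two nights before reading with doxycycline added after day one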
Numbers without * were called inactive; i = inactive; · = not tested or not shown. An excerpt weighted towards active compounds, which were near 4.7% of everything screened.

SMILES	aSyn 5UTR inh	697 NFkB inh	Jurkat NFkB inh	IMP-1 inh	Mdm2 MdmX PPI	VIM-2 inh	Jurkat NFkB conf	Mdm2-MdmX conf	Full FLuc ctr	others
Cc1ccc(CNC(=O)Cc2ccc(-c3ccccc3)cc2)cc1	73*	21	63*	0	58*	1	17	61*	73*
COC(=O)c1ccc(Nc2cc(C)nc3ccc(C)cc23)cc1	53	-62	59*	-2	100*	5	29	66*	52*
O=C(NC1CCCc2ccccc21)c1c(F)cccc1Cl (configuration not stated)	5	9	-9	-2	11	1	·	·	·
COc1ccccc1N1CCN(c2ccnc3cc(Cl)ccc23)CC1	87*	-41	68*	-2	56*	-2	25	64*	55*
CC1=CC(C)(C)N(S(=O)(=O)c2ccc(C)cc2)c2cc(C)ccc21	52	-95	50*	-1	54*	-4	53*	69*	122*
CNC[C@H](CC1CCCCC1)NC[C@H](Cc1ccccc1)NCCC12CC3CC(CC(C3)C1)C2	125*	21	91*	16*	100*	2	45	100*	52*
Cc1ccc(C(=O)Nc2cc3ccccc3oc2=O)cc1	111*	1	79*	-5	89*	-2	77*	85*	32
O=C(N/N=C/c1c(O)ccc2ccccc12)c1ccc(Br)o1	106*	-2	52*	-4	87*	-4	62*	81*	54*
COc1ccc(NC(=O)c2nc(C)c(C3(C)CC(c4ccccc4)=NO3)s2)cc1 (configuration not stated)	28	-14	55*	·	59*	·	37	58*	72*
CCOc1ccccc1NC(=O)CCNS(=O)(=O)c1ccc(NC(C)=O)cc1	-2	6	-4	-2	-14	0	·	·	·
CS(=O)c1nc(-c2ccc(Br)cc2)cc(-c2ccccc2)c1C#N (configuration not stated)	120*	-188	93*	-1	100*	-2	91*	87*	6
C/C(=N\Nc1ccc2nncn2n1)c1ccccn1	94*	-22	55*	-4	81*	-4	32	84*	48*
COc1cc(-c2noc(C)c2C#Cc2ccsc2)cc(OC)c1OC	69*	-34	63*	-4	65*	4	57*	68*	78*
CC(=O)CCSc1ncnc2sc(-c3ccccc3)cc12	-174	-336	-126	-3	-106	-1	·	·	·	697 NFkB conf=-164
O=C(Nc1ccc2c(c1)Cc1ccccc1-2)c1ccccc1F	-8	-323	-161	·	-79	·	-139	·	·	697 NFkB conf=-202
O=C(CCN1C(=O)/C(=C/c2ccccc2)SC1=S)Nc1ccccn1	11	3	5	1	5	0	·	·	·
CCS(=O)(=O)c1ccc(O)c(NC(=O)c2ccc(S(=O)(=O)N3CCCCCC3)cc2)c1	·	10	5	·	10	·	·	·	·
COc1ccc(CNC(=O)C2CCN(C(=O)c3cccc(Cl)c3)CC2)cc1	20	25	10	-2	0	1	·	·	·
CN(c1cccc(NC(=O)CN(c2cccc(Cl)c2)S(=O)(=O)c2ccccc2)c1)S(C)(=O)=O	23	-28	2	-3	7	-3	·	·	·
CC1CCC(CN2C(Nc3ccccc3)=NC[C@@H]2C)CC1 (some centres not stated)	2	16	1	-3	-27	0	·	·	·
c1csc(-c2nnc(-c3ccc(N4CCOCC4)cc3)o2)c1	-18	-242	-151	-2	-39	2	-63	·	·
c1ccc(-c2noc(-c3ccc4c(c3)OCO4)n2)nc1	91*	8	68*	-2	83*	-1	69*	86*	29
COc1cc(SC)ccc1C(=O)Nc1ccc2c(c1)OCCO2	-35	-276	-154	-3	-86	-5	-108	·	·	697 NFkB conf=-231
Cc1nc2c(C)cccc2cc1C(=O)N/N=C/c1ccc(C(=O)O)cc1	-14	-24	-22	0	-15	-1	·	·	·
COc1ccc(N=Nc2ccc(O)c3ncccc23)cc1	44	-122	74*	-1	77*	1	-14	84*	32
SMILES	aSyn 5UTR inh	697 NFkB inh	Jurkat NFkB inh	IMP-1 inh	Mdm2 MdmX PPI	VIM-2 inh	Jurkat NFkB conf	Mdm2-MdmX conf	Full FLuc ctr	others
O=C(CNC(=O)c1ccco1)N=Nc1c(O)n(CCc2ccccc2)c2ccccc12	48	3	67*	-6	62*	-2	51*	56*	106*
COc1nc(-c2ccccc2)cc(-c2ccc3c(c2)OCO3)c1C#N	64*	-29	57*	-4	57*	-3	11	58*	58*
O=C(Nc1ccc(Cl)c(Cl)c1)Nc1ccccc1C(=O)O	-8	i	-136	-2	14	-2	·	·	·	697 NFkB conf=i
O=C(c1ccccc1)n1c(=S)nc2ccccn21	-124	-319	-157	·	-37	·	-61	·	·	697 NFkB conf=-274
Cn1cc(/C=C2\SC(=S)N(NC(=O)c3ccccc3)C2=O)c2ccccc21	-53	·	·	-3	·	-1	·	·	·
CCCCCCCCCCCCCCCC[n+]1cccc2ccccc21	·	62*	88*	-3	96*	0	88*	100*	4	697 NFkB conf=23*
CCNC(=O)O/N=C(\C)c1sc(-c2ccc(Cl)cc2)nc1C	-77	-143	-171	-2	-107	-3	-100	·	·
O=C(COC(=O)c1n[nH]c(=O)c2ccccc12)Nc1ccccc1	·	11	13	·	15	·	·	·	·
